Screening data deposited in PubChem BioAssay by several laboratories.
Rows were chosen to be rich in hits. Some 4.9% of all compounds tested hit in one or more screens of this group.
NF-kB neuron act: activators of NF-kB expression in neurons, primary screen, cell-based, HTS. human neuronal cells, NF-kB reporter expression; stronger effect = higher value. fold change at 12.5 µM. hit rate 1.6% among 190,000; in the data active = fold change above about 3.3
STAT3 act: IL-6 driven STAT3 reporter potentiators, primary screen, U3A cells, luciferase, luminescence, MLSCN library; IL-6 STAT3-luciferase reporter; 100% = signal with IL-6 EC80 alone; activation (% of control), % at 5.6 µM; hit rate 0.91% among 190,000;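 active = activation above the screen-wide mean of compound activation plus 3 SD, cut at about 130% in these data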;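 also: 0% = background luminescence of wells with medium and substrate only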
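Detection: reporter luminescence signal / Assay system: STAT1-lacking human U3A cells, STAT3 luciferase reporter / Incubation: compound pre-incubation 1 h before IL-6, then 6 h stimulation at 37 °C / Control set: IL-6-only high control / Read-out: % activation relative to IL-6 control / Probe or stimulus: Interleukin-6, 33 ng/mL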
STAT1 inh-1: STAT1 signaling inhibitors, primary screen, cell-based, HTS, luciferase reporter; NIH 3T3 STAT1-luciferase reporter, IFN-gamma, luminescence; inhibition, % at 5.5 µM; hit rate 0.35% among 200,000; AID 920, 2007;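 active = inhibition above a set limit, the mean inhibition across all tested compounds plus 3 SD, cut at about 34% in these data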;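 also: 0% = IFN-gamma with DMSO and 100% = IFN-gamma with 300 µM nifuroxazide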
STAT1 act: STAT1 signaling activators, primary screen, cell-based, HTS, luciferase reporter; AID 932, 2007; hit rate 2.6% among 200,000; NIH 3T3 STAT1-luciferase reporter, IFN-gamma, luminescence; 100% = IFN-gamma alone, no compound; activation (% of control), % at 5.5 µM;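 active = activation above the screen-wide mean activation plus 3 SD, cut at about 130% in these data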;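 also: raw ratio to IFN-gamma control signal so 100% means no change and 0% no light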
STAT3 blocker: IL-6 driven STAT3 reporter inhibitors, primary screen, U3A cells, luciferase, luminescence, MLSCN library | inhibition, % at 5.5 µM | AID 862, 2007 | hit rate 0.89% among 190,000 | IL-6 STAT3-luciferase reporter; host cell line lacks STAT1;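 active = inhibition above the mean inhibition across all screened compounds plus 3 SD, cut at about 44% in these data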;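 also: 0% = DMSO only wells and 100% = 100 µM nifuroxazide control wells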
APP 5'UTR act: activators of APP 5'UTR luciferase reporter, primary screen, SH-SY5Y cells; SH-SY5Y APP 5'UTR luciferase reporter, luminescence; zero percent = DMSO vehicle wells; activation, % at 2 µM; hit rate 1% among 190,000; AID 1276, 2008;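 active = activation above a set limit, based on mean plus 3 SD of controls, cut at about 140% in these data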
STAT1 inh-2: STAT1 signaling inhibitors, confirmation, cell-based, HTS, luciferase reporter | AID 1263, 2008 | NIH 3T3 STAT1-luciferase reporter, IFN-gamma, luminescence | hit rate 55% among 200 | inhibition, % at 5.5 µM | shares compounds with STAT1 inh-1;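 active = triplicate mean inhibition exceeding the hit cutoff computed for the primary STAT1 screen, cut at about 35% in these data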;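 also: 0% = DMSO with IFN-gamma and 100% = 300 µM nifuroxazide with IFN-gamma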
NFkB inh: NF-kB reporter inhibitors, TNF-alpha stimulated, counter-screen for STAT1 inhibitor project, cell-based, HEK293T, luciferase luminescence; TNF-alpha induced; AID 1303, 2008; inhibition, % at 5.7 µM; hit rate 30% among 200; shares compounds with STAT1 inh-1;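 active = inhibition above the mean of solvent-only control wells plus 3 SD of those wells, cut at about 15% in these data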;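 also: 0% = DMSO with TNF-alpha and 100% = MG-132 control with TNF-alpha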
STAT3 inh 2: STAT3 reporter inhibition by STAT1 hits, counter-screen for STAT1 inhibitor project, U3A cells, luciferase, luminescence, triplicate | shares compounds with STAT1 inh-1 | IL-6 STAT3 luciferase reporter; cells lacking STAT1 | inhibition, % at 5.7 µM | hit rate 20% among 200;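 active = inhibition above the mean of solvent-only control wells plus 3 SD, set per campaign, cut at about 25% in these data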;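 also: 0% = IL-6 plus DMSO and 100% = IL-6 plus nifuroxazide control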
Starred values were filed as active, the others as inactive; x = no result given.

SMILES | NF-kB neuron act | STAT3 act | STAT1 inh-1 | STAT1 act | STAT3 blocker | APP 5'UTR act | STAT1 inh-2 | NFkB inh | STAT3 inh 2
CCOC(=O)c1c(-c2ccccc2Cl)csc1NC(=O)c1cc(S(=O)(=O)N2CCOCC2)ccc1C | 0.87 | 103 | 0 | 100 | -3 | 1 | x | x | x
O=C(Cc1csc(Nc2nc(=S)[nH]c3ccccc23)n1)NCc1cccc(Cl)c1 | 1.1 | 122 | 1 | 99 | -14 | 18 | x | x | x
C=CCC1(CC=C)CCCN1C(=O)CC1C(=O)NCCN1Cc1cccc(OC)c1OC (centres undefined) | 1.1 | 105 | -1 | 100 | -1 | -2 | x | x | x
COc1ccc(NC(=O)c2ccc(-c3ccccc3)cc2)cc1S(=O)(=O)N1CCOCC1 | 0.99 | 75 | 38* | 65 | 31 | 3 | 47* | 29* | 15
COc1ccc(N/N=C(\C#N)C(=N)SCc2ccccc2)cc1 | 1.3 | 98 | 37* | 66 | 8 | -14 | 24 | 59* | -15
COc1ccc(/C=N/Nc2ccc(C(=O)O)cc2)cc1Br | 2.7 | 66 | 61* | 42 | 42 | 133 | -56 | 49* | -137
Cc1nc(C#N)c(N/N=C/c2c(F)cccc2Cl)o1 | 1.6 | 98 | -11 | 110 | 2 | 5 | x | x | x
O=C(O)c1cc(/C=C/c2ccc(N3CCOCC3)cc2)nc2ccccc12 | 1.9 | 65 | 39* | 64 | 43 | 47 | -5 | 38* | -13
CCCCOC(=O)Nc1nc2ccc(OC)cc2s1 | 2.2 | 90 | -21 | 119 | 15 | 32 | x | x | x
CC(/C=N/NC(=O)CSc1ccccn1)=C\c1ccc(C(C)C)cc1 | 1.5 | 114 | -27 | 124 | -12 | 37 | x | x | x
NC(=O)c1ccc(N=Nc2c(-c3ccccc3)[nH]n(-c3ccccc3)c2=O)cc1 | 1.3 | 87 | -3 | 102 | 18 | -69 | x | x | x
CCCN(Cc1ccccc1)C(=S)Nc1ccc(SC(F)F)cc1 | 1.1 | 103 | 10 | 90 | -2 | -7 | x | x | x
Cc1cc2cc3c(cc2nc1SCc1ccccn1)OCCO3 | 1.4 | 103 | 7 | 94 | -4 | 37 | x | x | x
Oc1ccc(Oc2ccc3c(C(F)(F)F)cc(C(F)(F)F)nc3n2)cc1 | 0.61 | 85 | 62* | 44 | 20 | 31 | 54* | 23* | 14
COc1ccc(CCNC(=O)Cn2c(=O)n(-c3ccc(F)cc3)c(=O)c3sccc32)cc1OC | 1.2 | 88 | 50* | 52 | 17 | 4 | 35* | 4 | 6
O=C(NNc1c2ccccc2nc2ccccc12)c1cccc(O)c1 | 0.3 | 94 | 3 | 97 | 7 | 2 | x | x | x
Cc1cc(=O)[nH]c(SCn2nnc3ccccc3c2=O)n1 | 1.1 | 101 | 1 | 100 | 3 | -1 | x | x | x
COc1ccc(-n2cc(-c3ccccc3)c3c(N4CCOCC4)ncnc32)cc1 | 0.3 | 81 | 44* | 58 | 25 | -10 | 28 | 2 | -60
CS(=O)(=O)c1nc(-c2ccco2)cc(C(F)(F)F)n1 | 1.1 | 103 | 39* | 64 | 4 | 0 | 40* | -15 | -6
O=C(CSc1nc2c(c(=O)n1-c1ccccc1)SCC2)N1CCN(c2ccccc2)CC1 | 0.72 | 89 | 45* | 59 | 14 | 7 | 53* | 16* | 16
CCOC(=O)N1CCN(C(=O)c2ccc(CSc3ccc(Cl)cc3)cc2)CC1 | 0.75 | 88 | 38* | 65 | 18 | 17 | 39* | 10 | 24
CC(C)c1ccc(C(N)=S)cc1 | 1.1 | 100 | -10 | 111 | 5 | 1 | x | x | x
Cc1ccc(-c2csc3ncnc(Sc4nnc(CN5CCCCCC5=O)o4)c23)cc1 | 0.35 | 81 | 44* | 60 | 27 | -26 | 56* | 12 | 21
N#CC1=C2Sc3ccccc3N2CCCC1=O | 1.1 | 115 | -18 | 116 | -11 | -2 | x | x | x
NS(=O)(=O)c1ccc(CCNC(=O)c2ccc(C#CC3(O)CCCCC3)cc2)cc1 | 0.32 | 87 | 52* | 52 | 17 | 1 | -16 | 8 | -30
SMILES | NF-kB neuron act | STAT3 act | STAT1 inh-1 | STAT1 act | STAT3 blocker | APP 5'UTR act | STAT1 inh-2 | NFkB inh | STAT3 inh 2
COc1ccc(OC)c(NC(=O)CCc2c[nH]c3ccccc23)c1 | 1.2 | 82 | -5 | 103 | 28 | -12 | x | x | x
COc1ccccc1-c1nc2ccccc2nc1-c1ccccc1OC | 0.95 | 109 | 8 | 93 | -10 | x | x | x | x
O=C(CSc1nc2ccccc2c(=O)[nH]1)c1ccc(O)cc1O | 0.75 | 100 | 64* | 40 | 3 | 21 | 43* | 6 | 0
CCOC(=O)C(=CNc1ccc(NC2=NCC(C)S2)cc1)C(=O)OCC (centres undefined) | 0.9 | 90 | 60* | 46 | 15 | -33 | 59* | 38* | 21
COc1ccc(CCNC(=O)Cn2c(=O)n(-c3cc(F)ccc3F)c(=O)c3sccc32)cc1OC | 0.77 | 97 | 53* | 51 | 8 | 4 | 34 | 3 | 7
Cc1oc(C2CC2)cc1C(=O)O | 1.1 | 104 | 3 | 97 | -5 | -6 | x | x | x
O=C(Nc1cccnc1)c1ccc(-c2ccc(Cl)cc2)o1 | 1.9 | 95 | -30 | 127 | 8 | 30 | x | x | x
O=C(CNC(=O)c1cccs1)OCC(=O)c1ccc([N+](=O)[O-])cc1 | 1 | 113 | 4 | 95 | -10 | 2 | x | x | x
COc1ccccc1-c1cc(C(F)(F)F)nc(S(C)(=O)=O)n1 | 0.87 | 90 | 40* | 63 | 10 | -4 | 44* | -8 | -33
Cc1ccc(/C=C2/SC(=S)N(CCCC(=O)Nc3ccc(O)cc3)C2=O)cc1 | 1.3 | 84 | 40* | 62 | 23 | -63 | 39* | 54* | 10
Cc1ccc(SCC(=O)Nc2ccc(S(N)(=O)=O)cc2)cc1 | 1.6 | 103 | -1 | 101 | -3 | 18 | x | x | x
